Assay results taken from ChEMBL document CHEMBL4725448, “Substituted Azabicyclo[2.2.1]heptanes as Selective Orexin-1 Antagonists: Discovery of JNJ-54717793” (ACS Med Chem Lett, 2020).

Key:
[1] = target: T1, Orexin/Hypocretin receptor type 1 (Homo sapiens, UniProt O43613); experiment: Binding affinity to human […]
T1 sequence (O43613 whole entry): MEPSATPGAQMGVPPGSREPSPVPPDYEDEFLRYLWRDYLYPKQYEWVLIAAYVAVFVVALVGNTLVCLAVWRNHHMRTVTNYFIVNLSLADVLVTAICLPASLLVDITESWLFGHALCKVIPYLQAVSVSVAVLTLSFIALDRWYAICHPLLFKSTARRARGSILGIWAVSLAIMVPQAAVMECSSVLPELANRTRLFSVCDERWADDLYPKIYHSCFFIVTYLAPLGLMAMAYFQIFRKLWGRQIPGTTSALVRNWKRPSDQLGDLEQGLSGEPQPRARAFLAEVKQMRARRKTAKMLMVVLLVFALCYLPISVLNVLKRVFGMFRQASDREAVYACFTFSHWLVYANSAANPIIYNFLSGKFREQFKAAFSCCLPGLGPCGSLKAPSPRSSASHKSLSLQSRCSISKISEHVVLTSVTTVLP

Orexin receptor type 2 = target: T2, Orexin receptor type 2 (Homo sapiens, UniProt O43614); experiment: Binding affinity to human OX2R
T2 sequence (O43614 whole entry): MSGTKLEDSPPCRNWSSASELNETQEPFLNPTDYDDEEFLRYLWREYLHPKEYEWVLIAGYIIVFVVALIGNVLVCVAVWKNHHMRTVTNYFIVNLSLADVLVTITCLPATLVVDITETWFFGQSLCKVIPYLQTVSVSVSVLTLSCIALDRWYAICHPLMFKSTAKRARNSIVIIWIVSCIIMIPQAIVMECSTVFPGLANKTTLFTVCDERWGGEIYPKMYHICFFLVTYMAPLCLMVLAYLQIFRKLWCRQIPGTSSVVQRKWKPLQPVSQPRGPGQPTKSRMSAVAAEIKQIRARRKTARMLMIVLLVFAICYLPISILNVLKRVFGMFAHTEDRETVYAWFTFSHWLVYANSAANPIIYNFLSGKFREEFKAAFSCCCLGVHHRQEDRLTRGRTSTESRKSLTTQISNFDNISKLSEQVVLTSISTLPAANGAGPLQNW

[2] = Stability in human liver microsomes assessed as extraction ratio; type: ADME, Microsome; details: read-out: ERH
Method in brief: (§1)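 Metabolic stability in human or rat liver microsomes, expressed as extraction ratios.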

[3] = Stability in rat liver microsomes assessed as extraction ratio; type: ADME, Microsome; details: read-out: ERH; method in brief: as §1
[4] = Ex vivo receptor occupancy at OX1R in Sprague-Dawley rat brain tenia tecta using [3H]SB-674042 labelling at 10 mg/kg, po measured after 2 hrs by autoradiography; type: functional
Method in brief: (§2)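 Rats received a single oral dose, and OX1R occupancy was measured by ex vivo binding autoradiography in brain tenia tecta sections at 0.5, 2 and 6 h after dosing. Occupancy is expressed as percent. Brain and plasma drug levels (ng/mL) were also sampled at the 0.5 h time point.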

[5] = Drug concentration in Sprague-Dawley rat brain at 10 mg/kg, po after 0.5 hrs by LC-MS/MS analysis; type: ADME, organism-based; details: read-out: Ct
Method in brief: (§3)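 Brain and plasma levels (ng/mL) sampled 0.5 h after oral dosing at 10 or 30 mg/kg, alongside the ex vivo tenia tecta occupancy study.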

[6] = Ex vivo receptor occupancy at OX1R in Sprague-Dawley rat brain tenia tecta using [3H]SB-674042 labelling at 10 mg/kg, po measured after 0.5 hrs by autoradiography; type: functional; method in brief: as §2
[7] = Ex vivo receptor occupancy at OX1R in Sprague-Dawley rat brain tenia tecta using [3H]SB-674042 labelling at 10 mg/kg, po measured after 6 hrs by autoradiography; type: functional; method in brief: as §2
[8] = Drug concentration in Sprague-Dawley rat plasma at 10 mg/kg, po after 0.5 hrs by LC-MS/MS analysis; type: ADME, organism-based; method in brief: as §3
[9] = Protein binding in rat brain assessed as free fraction; type: ADME, tissue-based
[10] = Permeability across basolateral to apical side in MDCK cells; type: ADME, cell-based, Canis lupus familiaris; details: dog
[11] = Permeability across apical to basolateral side in MDCK cells; type: ADME, cell-based, Canis lupus familiaris; details: dog
PXR (NR1I2) = target: T3, PXR (NR1I2) (Homo sapiens, UniProt O75469); experiment: Induction of human PXR at 10 uM relative to control; type: ADME; details: read-out: Activity
T3 sequence (O75469 whole entry): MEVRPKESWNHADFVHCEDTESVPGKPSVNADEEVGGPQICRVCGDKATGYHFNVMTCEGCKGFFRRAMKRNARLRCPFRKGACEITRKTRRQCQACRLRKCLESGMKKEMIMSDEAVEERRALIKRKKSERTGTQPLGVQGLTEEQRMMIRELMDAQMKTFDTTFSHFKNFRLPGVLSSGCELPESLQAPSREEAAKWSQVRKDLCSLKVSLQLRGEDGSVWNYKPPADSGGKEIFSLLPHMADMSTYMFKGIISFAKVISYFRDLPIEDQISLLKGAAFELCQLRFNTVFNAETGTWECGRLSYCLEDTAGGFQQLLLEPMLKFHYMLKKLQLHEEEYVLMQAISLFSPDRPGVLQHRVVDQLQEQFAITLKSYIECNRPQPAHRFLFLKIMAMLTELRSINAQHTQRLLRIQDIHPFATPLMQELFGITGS
Method in brief: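 Human PXR activation as an indirect measure of CYP3A4 induction, at 10 μM, expressed as % of rifampicin control activation.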

[12] = Protein binding in rat plasma assessed as free fraction; type: ADME, cell-free
[13] = Protein binding in human plasma assessed as free fraction; type: ADME, cell-free
[14] = Drug concentration in Sprague-Dawley rat plasma at 30 mg/kg, po after 0.5 hrs by LC-MS/MS analysis; type: ADME, organism-based; method in brief: as §3
[15] = Ex vivo receptor occupancy at OX1R in Sprague-Dawley rat brain tenia tecta using [3H]SB-674042 labelling at 30 mg/kg, po measured after 2 hrs by autoradiography; type: functional
Method in brief: (§4)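 Ex vivo OX1R binding autoradiography in rat tenia tecta after a 30 mg/kg po dose; percent occupancy read at 0.5 and 2 h.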

[16] = Ex vivo receptor occupancy at OX1R in Sprague-Dawley rat brain tenia tecta using [3H]SB-674042 labelling at 30 mg/kg, po measured after 0.5 hrs by autoradiography; type: functional; method in brief: as §4
[17] = Drug concentration in Sprague-Dawley rat brain at 30 mg/kg, po after 0.5 hrs by LC-MS/MS analysis; type: ADME, organism-based; details: read-out: Ct; method in brief: as §3

Compound	Ki [1]	Ki (Orexin receptor type 2)	hepatic extraction ratio [2]	hepatic extraction ratio [3]	also measured
O=C(c1cccc(F)c1-c1ncccn1)N1C2CCC1C(Oc1cnc(C(F)(F)F)cn1)C2 (racemic)	100 nM	5500 nM			
Cc1ccc(-c2ncccn2)c(C(=O)N2C3CCC2C(COc2ccc(F)cn2)C3)c1 (racemic)	8.7 nM	40 nM	0.91	0.89	
O=C(c1c(F)cccc1-c1ncccn1)N1[C@@H]2CC[C@H]1[C@H](Nc1cnc(C(F)(F)F)cn1)C2		560 nM			Activity [4]: 43%; concentration at 0.5 h [5]: 654 ng/mL; Activity [6]: 51%; Activity [7]: 29%; concentration at 0.5 h [8]: 1600 ng/mL
O=C(c1ccccc1-c1ncccn1)N1[C@@H]2CC[C@H]1[C@H](Nc1cnc(C(F)(F)F)cn1)C2	19 nM	520 nM	< 0.3	0.38	fraction unbound [9]: 0.067; Activity [4]: 83%; concentration at 0.5 h [5]: 296 ng/mL; Activity [6]: 77%; Papp B→A [10]: 68 ×10⁻⁶ cm/s; Papp A→B [11]: 1.1 ×10⁻⁶ cm/s; activity at 10 µM (PXR (NR1I2)): 18%; fraction unbound [12]: 0.214; fraction unbound [13]: 0.15; Activity [7]: 48%; concentration at 0.5 h [8]: 1480 ng/mL
COc1ccc(C[C@H]2c3cc(OC)c(OC)cc3CCN2[C@@H](C(=O)NC(C)C)c2ccccc2)cc1OC	6 nM				
Cc1ccc(-n2nccn2)c(C(=O)N2C3CCC2C(COc2ccc(C(F)(F)F)cn2)C3)n1 (racemic)	500 nM	420 nM			
O=C(c1ccccc1-n1nccn1)N1C2CCC1C(Nc1ncc(C(F)(F)F)cn1)C2 (racemic)	180 nM				
O=C(c1cccc(F)c1-c1ncccn1)N1[C@@H]2CC[C@H]1[C@H](Nc1ccc(C(F)(F)F)cn1)C2			0.75	0.82	Activity [4]: 69%; concentration at 0.5 h [5]: 72 ng/mL; Activity [6]: 70%; Activity [7]: 21%; concentration at 0.5 h [8]: 586 ng/mL
O=C(c1ccccc1-n1nccn1)N1C2CCC1C(Nc1cnc(C(F)(F)F)cn1)C2 (racemic)	62 nM	1250 nM	0.36	0.55	
O=C(c1cccc(F)c1-c1ncccn1)N1[C@@H]2CC[C@H]1[C@H](Nc1ncc(C(F)(F)F)cc1Cl)C2	14 nM	540 nM	0.61	0.83	
O=C(c1ccc(F)cc1-c1ncccn1)N1[C@@H]2CC[C@H]1[C@H](Nc1cnc(C(F)(F)F)cn1)C2	61 nM	1700 nM	0.81	0.76	concentration at 0.5 h [14]: 257 ng/mL; Activity [15]: 17%; Activity [16]: 75%; concentration at 0.5 h [17]: 37 ng/mL
Cc1ccc(-n2nccn2)c(C(=O)N2C3CCC2C(Nc2ccc(C(F)(F)F)cn2)C3)n1 (racemic)	75 nM		0.93	> 0.92	
O=C(c1ccccc1-c1cccs1)N1C2CCC1C(COc1ccc(F)cn1)C2 (racemic)		13 nM	> 0.95	> 0.92	
Cc1ccc(-c2ncccn2)c(C(=O)N2[C@@H]3CC[C@H]2[C@H](COc2ccccn2)C3)n1	19 nM	230 nM	0.61	0.82	
